Compound activity from PubChem.
The sample as a whole holds a higher share of hits than the screen did.
AP ELISA ortho = alternative complement pathway inhibitors, primary screen, biochemical, ELISA, human serum, orthogonally pooled compounds; LPS-coated ELISA, C3 deposition; tested in compound mixtures; inhibition, % at 5 µM; hit rate 0.08% among 62,000;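 active means inhibition above 30% in each of the two pooled mixtures holding the compound, so the lower value exceeds 30%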
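Assay system: human serum alternative complement pathway, C3 deposition on LPS-coated wells; Dosing: 5 µM per compound in ten-compound mixtures; Detection: Anti-C3 ELISA, OD 450 nm; Buffer or medium: Mg2+-EGTA GVB++ buffer containing human serum at 1:15 dilution; Timing: 1 h at 37 °C; Replication: two different pools per compound.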
BAP1 inh = inhibitors of BAP1 deubiquitinase, primary screen, biochemical, Ub-AMC fluorescence, kinetic. recombinant BAP1, Ub-AMC hydrolysis fluorescence kinetic; hits give low values. calls only at 20 µM. hit rate 0.48% among 72,000;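 active means activity remaining at or below 50% of control, provided the compound also passes the data quality filters; inactive means the rest, including low values that fail the filters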
tolC growth inh = growth inhibitors of E. coli tolC mutant, primary screen, strain BW25113 ΔtolC::kan, 384-well; AID 573, 2007; growth inhibition, % at 10 µM (by protocol); hit rate 2.2% among 65,000; OD615;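 active means growth inhibition at or above a cutoff equal to the mean over every tested compound plus 3 SD, cut at about 60% in these data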;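 further: growth measured after 20 h incubation at 37 °C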
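Test system: E. coli BW25113 ΔtolC::kan bacteria | Medium: Kanamycin-containing LB broth (50 µg/mL) | Dosing: One dose of 10 µM final | Times: 20 h incubation with compound, 37 °C | Detection: Optical density read at 615 nm | Read-out basis: Percent growth inhibition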
Ecoli WT expand = growth inhibitors of wild-type E. coli, primary screen, strain BW25113, expanded library, OD600 | growth inhibition, % at 100 µM | AID 710, 2007 | OD600 absorbance | hit rate 0.15% among 98,000;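 active means growth inhibition above about 50% at one test dose, limit read from the data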;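 further: growth measured after 20 h incubation at 37 °C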
MMP-13 inhibitor = human MMP13 inhibitors, primary screen, biochemical, FRET peptide cleavage. Collagenase 3 (Homo sapiens), P45452. hit rate 0.07% among 65,000. inhibition, % at 4 µM. MMP-13 fTHP FRET cleavage, Mca fluorescence;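 active means inhibition above the mean of compound-free control plate wells plus 3 SD, cut at about 14% in these data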
Ec RNAP inh = E. coli RNAP inhibitors, biochemical | DNA-directed RNA polymerase subunit beta (Escherichia coli (strain K12)), P0A8V2 | E. coli RNA polymerase, fluorescence transcription assay | inhibition, %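 (tested at 10 µM)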 | hit rate 0.2% among 62,000; in the data active means inhibition above about 20%
Target sequence (P0A8V2 whole entry, looked up): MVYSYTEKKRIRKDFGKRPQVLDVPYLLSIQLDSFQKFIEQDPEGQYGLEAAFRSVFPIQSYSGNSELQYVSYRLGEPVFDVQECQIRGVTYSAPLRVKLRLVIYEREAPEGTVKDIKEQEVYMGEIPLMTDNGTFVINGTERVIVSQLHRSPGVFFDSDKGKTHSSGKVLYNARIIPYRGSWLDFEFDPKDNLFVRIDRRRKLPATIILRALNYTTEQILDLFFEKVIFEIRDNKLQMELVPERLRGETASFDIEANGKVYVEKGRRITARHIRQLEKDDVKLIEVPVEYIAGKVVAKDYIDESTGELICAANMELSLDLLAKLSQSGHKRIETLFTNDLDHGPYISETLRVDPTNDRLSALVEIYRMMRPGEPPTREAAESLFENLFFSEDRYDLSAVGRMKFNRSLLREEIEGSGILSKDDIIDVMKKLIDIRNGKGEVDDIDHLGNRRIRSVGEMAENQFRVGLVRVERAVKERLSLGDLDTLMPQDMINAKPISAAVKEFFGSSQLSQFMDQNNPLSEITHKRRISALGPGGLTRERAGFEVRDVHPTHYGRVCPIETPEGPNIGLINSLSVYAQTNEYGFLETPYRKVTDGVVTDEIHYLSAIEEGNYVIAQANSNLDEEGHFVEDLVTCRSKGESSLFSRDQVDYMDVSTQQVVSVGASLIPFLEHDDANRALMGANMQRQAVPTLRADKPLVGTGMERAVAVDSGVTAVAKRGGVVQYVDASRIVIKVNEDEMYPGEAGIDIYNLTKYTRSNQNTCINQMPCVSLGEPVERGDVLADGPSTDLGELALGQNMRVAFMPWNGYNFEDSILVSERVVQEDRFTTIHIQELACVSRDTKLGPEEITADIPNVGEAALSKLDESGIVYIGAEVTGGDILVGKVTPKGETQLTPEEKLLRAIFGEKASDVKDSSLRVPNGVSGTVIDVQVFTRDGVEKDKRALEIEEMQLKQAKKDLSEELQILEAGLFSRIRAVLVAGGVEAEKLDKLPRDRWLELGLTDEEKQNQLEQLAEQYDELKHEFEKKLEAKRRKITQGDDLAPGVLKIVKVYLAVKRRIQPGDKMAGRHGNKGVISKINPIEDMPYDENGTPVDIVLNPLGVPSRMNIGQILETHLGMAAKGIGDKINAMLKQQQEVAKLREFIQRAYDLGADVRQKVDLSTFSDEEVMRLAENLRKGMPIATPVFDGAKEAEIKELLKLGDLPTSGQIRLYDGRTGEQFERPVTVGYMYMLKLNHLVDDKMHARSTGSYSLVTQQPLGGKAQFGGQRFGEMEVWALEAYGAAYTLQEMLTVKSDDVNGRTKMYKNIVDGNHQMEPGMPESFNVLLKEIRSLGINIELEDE
BAP1 inh conf = BAP1 deubiquitinase inhibitors, hit retest, confirmation, orthogonal assay, biochemical, Ub-ethyl ester substrate, HPLC readout; shares compounds with BAP1 inh; purified BAP1, Ub-ethyl ester hydrolysis; hits give low values; % of control activity, % at 20 µM; hit rate 8% among 310;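 active means percent of control activity at or below 60%; inconclusive means HPLC trace unusable from injection failure or solvent front hiding peaks; inactive means the rest, plus ubiquitin peak ratio over a set limit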
Calls only; . = inactive; ? = inconclusive; / = no result shown; + = active, no number.

SMILES | AP ELISA ortho | BAP1 inh | tolC growth inh | Ecoli WT expand | MMP-13 inhibitor | Ec RNAP inh | BAP1 inh conf
CCCn1c(SCC(=O)Nc2sc(C)c(C)c2C(=O)OCC)nc2c1c(=O)n(C)c(=O)n2C | . | + | . | . | . | . | .
CC(C)c1cc(N2CCN(C(=O)c3ccco3)CC2)n2c(nc3ccccc32)c1C#N | . | . | . | . | . | . | /
COc1cccc(Cn2c(C3CC3)nc3ccc(NC(=O)c4ccco4)cc3c2=O)c1 | . | + | . | . | . | . | .
CCCC(=O)Nc1cc(-c2nnc(OC)c3ccccc23)ccc1N1CCCCC1 | / | / | / | . | / | / | /
COC(=O)c1sc(-c2ccccc2)cc1NC(=O)c1ccc(S(=O)(=O)N2CC(C)OC(C)C2)cc1 (centres undefined) | / | . | / | / | / | / | /
Cc1ccc(NC(=O)CCNS(=O)(=O)c2cccc3nonc23)cc1 | . | / | . | . | . | . | /
CSc1nc(-c2ccccc2O)nc(-c2ccccc2O)n1 | . | + | . | / | . | . | .
O=S(=O)(c1ccc(-c2nnc(SCc3nnc(-c4ccccc4)o3)o2)cc1)N1CCCC1 | . | + | . | . | . | . | .
CCn1cc(C(=O)NCC2CCCO2)c(=O)c2cc(F)c(N3CCN(C)CC3)cc21 (centres undefined) | / | . | . | . | . | . | /
CCOC(=O)c1ccc(NC(=O)CSc2nc(C)cc(=O)[nH]2)cc1 | . | + | . | . | . | . | ?
Cc1ccc2[nH]c(=O)c(CN(Cc3ccc4c(c3)OCO4)Cc3nnnn3Cc3ccco3)cc2c1 | . | + | . | . | . | . | .
Cc1cc(C)n(-c2ccc(C(=O)OCn3nnc4ccccc4c3=O)cc2)n1 | . | . | . | . | . | . | /
CCOC(=O)N1CCN(S(=O)(=O)c2ccc(C(=O)Nc3sc4c(c3C#N)CCC4)cc2)CC1 | . | + | . | . | . | . | .
COCCn1nnnc1C(c1cc2ccc(C)cc2[nH]c1=O)N(Cc1ccco1)Cc1cccs1 (centres undefined) | . | + | . | . | . | . | .
Cc1cccc(-n2ncc3c(N(CCO)CCO)ncnc32)c1 | . | . | . | . | . | . | /
COc1cc(C2C(C(=O)OC3CCCCC3)=C(C)NC3=C2C(=O)CC(c2ccccc2)C3)cc(Br)c1O (centres undefined) | / | . | / | / | / | / | /
Cc1nc2n(n1)C(c1ccccc1)C1=C(CC(c3ccco3)CC1=O)N2 (centres undefined) | . | + | . | . | . | / | .
COC(=O)C1=C(C)NC(=O)NC1c1cc(Cl)ccc1OC (centres undefined) | . | + | . | . | . | . | .
COCC(=O)N(C)C1(c2nnnn2CCOC(=O)Nc2cccc3ccccc23)CCCC1 | . | + | . | . | . | . | .
CCOC(=O)c1nn2c(C(F)(F)F)cc(-c3ccc(Br)cc3)nc2c1Cl | / | . | / | / | / | / | /
CCOc1cc(S(=O)(=O)N2CCC(Cc3ccccc3)CC2)c(OCC)cc1-n1cnnn1 | . | + | . | . | . | . | .
CCC(=O)c1ccc(OCC(O)CN2CCN(S(=O)(=O)N3CCCCC3)CC2)cc1 (centres undefined) | . | + | . | . | . | . | .
O=C(O)CCC(=O)Nc1ccc(-c2cn3ccccc3n2)cc1 | / | . | / | / | / | / | /
CCOC(=O)c1c(C)oc2c1cc(O)c1ccccc12 | . | + | . | . | . | . | .
CCOc1ccc(NC(C)c2cc(Cl)ccc2O)cc1 (centres undefined) | . | . | . | . | . | . | /
SMILES | AP ELISA ortho | BAP1 inh | tolC growth inh | Ecoli WT expand | MMP-13 inhibitor | Ec RNAP inh | BAP1 inh conf
Cc1cc(-c2ccccc2)n(-c2cc(N3CCCCC3)ncn2)n1 | / | . | / | / | / | / | /
CC1=C(C(=O)OC(C)C)C(c2ccc(O)cc2)C2=C(CCCC2=O)N1 (centres undefined) | / | . | / | / | / | / | /
O=C(CSc1nnc(-c2ccc(F)cc2)o1)Nc1ccc(S(=O)(=O)N2CCCC2)cc1 | . | . | . | . | . | . | /
O=C(CSc1nnc(-c2ccc(F)cc2)o1)Nc1ccc(S(=O)(=O)N2CCCCCC2)cc1 | . | + | . | . | . | . | .
Oc1ccc(Br)cc1/C=N/n1cnc2ccccc21 | . | + | . | . | . | . | .
Clc1ccccc1N=c1oc2ccccc2cc1-c1nc2ccccc2[nH]1 | / | . | / | / | / | / | /
